Measurements taken from publication PMC8602434 (Drugs in R&D, 2021).

Tests used:
[1] = Dog 28-day toxicology study with pharmacokinetic analysis, sc; assay type: in vivo
[2] = Healthy volunteers, single-dose arm, sc; assay type: in vivo; conditions: human; for half-life: t½
Procedure, shortened: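 Double-blind single abdominal sc injection at 0.1, 0.5, 1, 3 or 5 mg versus placebo. Cohorts of six or eight subjects; the 0.1 mg cohort had 4 active and 2 placebo. Serial blood sampling to 48 h post-dose. Plasma assayed by validated bioanalytical method. Noncompartmental analysis: Cmax, tmax, t½, AUC (linear trapezoidal to last quantifiable concentration), AUC∞, CL/F. AEs recorded.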

[3] = both, plasma, sc, 0.1 mg, single 0.1 mg sc, mean (SD), n=4
[4] = both, plasma, sc, 0.5 mg, single 0.5 mg sc, mean (SD), n=4
[5] = both, plasma, sc, 1 mg, single 1.0 mg sc, mean (SD), n=6
[6] = both, plasma, sc, 3 mg, single 3.0 mg sc, median, n=6
[7] = both, plasma, sc, 5 mg, single 5.0 mg sc, mean (SD), n=6
[8] = single 0.1 mg sc, geometric mean, n=4
[9] = single 0.1 mg sc, mean (SD), n=4
[10] = single 0.5 mg sc, geometric mean, n=2
[11] = single 0.5 mg sc, geometric mean, n=4
[12] = single 1.0 mg sc, geometric mean, n=6
[13] = single 3.0 mg sc, mean (SD), n=6
[14] = single 5.0 mg sc, geometric mean, n=6
[15] = single 5.0 mg sc, mean (SD), n=6

AUC(0-t) ([2]; both, plasma, sc, 0.1 mg): 2.7 ng·h/mL
tmax ([2]; both, plasma, sc, 0.1 mg): 0.6 h
AUC(0-inf) [2, 3]: 3.5 ng·h/mL
CL/F ([2]; both, plasma, sc, 0.1 mg, CL/F, single 0.1 mg sc, mean (SD), n=4): 29.8 L/h
Cmax ([2]; both, plasma, sc, 0.1 mg, Cmax, single 0.1 mg sc, mean (SD), n=4): 2.3 ng/mL
Vd/F ([2]; both, plasma, sc, 0.1 mg, Vd/F, single 0.1 mg sc, mean (SD), n=4): 36.1 L
half-life [2, 3]: 0.9 h
AUC(0-t) ([2]; both, plasma, sc, 0.5 mg): 19.9 ng·h/mL
tmax ([2]; both, plasma, sc, 0.5 mg): 0.5 h
AUC(0-inf) [2, 4]: 22.4 ng·h/mL
CL/F ([2]; both, plasma, sc, 0.5 mg, CL/F, single 0.5 mg sc, mean (SD), n=4): 28.6 L/h
Cmax ([2]; both, plasma, sc, 0.5 mg, Cmax, single 0.5 mg sc, mean (SD), n=4): 8.2 ng/mL
Vd/F ([2]; both, plasma, sc, 0.5 mg, Vd/F, single 0.5 mg sc, mean (SD), n=2): 74.4 L
half-life [2, 4]: 2.8 h
AUC(0-t) ([2]; both, plasma, sc, 1 mg): 40.3 ng·h/mL
tmax ([2]; both, plasma, sc, 1 mg): 0.6 h
AUC(0-inf) [2, 5]: 46.2 ng·h/mL
CL/F ([2]; both, plasma, sc, 1 mg, CL/F, single 1.0 mg sc, mean (SD), n=6): 22.9 L/h
Cmax ([2]; both, plasma, sc, 1 mg, Cmax, single 1.0 mg sc, mean (SD), n=6): 17.4 ng/mL
Vd/F ([2]; both, plasma, sc, 1 mg, Vd/F, single 1.0 mg sc, mean (SD), n=3): 173 L
Vd/F ([2]; both, plasma, sc, 1 mg, Vd/F, single 1.0 mg sc, median, n=3): 186 L
half-life [2, 5]: 6.7 h
AUC(0-t) ([2]; both, plasma, sc, 3 mg): 137 ng·h/mL
AUC(0-inf) [2, 6]: 163 ng·h/mL
CL/F ([2]; both, plasma, sc, 3 mg, CL/F, single 3.0 mg sc, mean (SD), n=6): 19.3 L/h
CL/F ([2]; both, plasma, sc, 3 mg, CL/F, single 3.0 mg sc, median, n=6): 18.4 L/h
Cmax ([2]; both, plasma, sc, 3 mg, Cmax, single 3.0 mg sc, median, n=6): 49.1 ng/mL
Vd/F ([2]; both, plasma, sc, 3 mg, Vd/F, single 3.0 mg sc, mean (SD), n=4): 375 L
Vd/F ([2]; both, plasma, sc, 3 mg, Vd/F, single 3.0 mg sc, median, n=4): 394 L
half-life ([2]; both, plasma, sc, 3 mg, single 3.0 mg sc, geometric mean, n=6): 15.2 h
half-life ([2]; both, plasma, sc, 3 mg, single 3.0 mg sc, mean (SD), n=6): 19.5 h
half-life [2, 6]: 12.3 h
AUC(0-t) ([2]; both, plasma, sc, 5 mg): 226 ng·h/mL
tmax ([2]; both, plasma, sc, 5 mg): 0.8 h
AUC(0-inf) [2, 7]: 240 ng·h/mL
CL/F ([2]; both, plasma, sc, 5 mg, CL/F, single 5.0 mg sc, mean (SD), n=6): 21.3 L/h
Cmax ([2]; both, plasma, sc, 5 mg, Cmax, single 5.0 mg sc, mean (SD), n=6): 87.8 ng/mL
Vd/F ([2]; both, plasma, sc, 5 mg, Vd/F, single 5.0 mg sc, mean (SD), n=6): 502 L
half-life [2, 7]: 16.3 h
Median time for last measurable concentration ([2]; 0.1-mg dose): 2 h
Median time for last measurable concentration ([2]; 0.5-mg dose): 6 h
Median time for last measurable concentration ([2]; 1-mg dose): 16 h
Median time for last measurable concentration ([2]; 3-mg dose): 30 h
Median time for last measurable concentration ([2]; 5-mg dose): 48 h
AUC0–t [2, 8]: 2.6 ng·h/mL
AUC∞ [2, 8]: 3.4 ng·h/mL
AUC∞/dose [2, 8]: 34.2 ng·h/mL/mg
CL/F [2, 8]: 29.2 L/h
Cmax [2, 8]: 2.2 ng/mL
Cmax/dose [2, 8]: 22.1 ng/mL/mg
t½ [2, 8]: 0.8 h
AUC∞/dose [2, 9]: 34.9 (7.82) ng·h/mL/mg
Cmax/dose [2, 9]: 23.4 (10.1) ng/mL/mg
AUC0–t ([2]; single 0.1 mg sc, median, n=4): 2.6 ng·h/mL
AUC∞ ([2]; single 0.1 mg sc, median, n=4): 3.5 ng·h/mL
AUC∞/dose ([2]; single 0.1 mg sc, median, n=4): 35.3 ng·h/mL/mg
CL/F ([2]; single 0.1 mg sc, median, n=4): 28.5 L/h
Cmax ([2]; single 0.1 mg sc, median, n=4): 1.9 ng/mL
Cmax/dose ([2]; single 0.1 mg sc, median, n=4): 18.9 ng/mL/mg
Vd/F ([2]; single 0.1 mg sc, median, n=4): 36.6 L
t½ ([2]; single 0.1 mg sc, median, n=4): 0.8 h
AUC∞/dose [2, 10]: 50.4 ng·h/mL/mg
Vd/F [2, 10]: 74.1 L
AUC0–t [2, 11]: 16.8 ng·h/mL
AUC∞ [2, 11]: 19.4 ng·h/mL
CL/F [2, 11]: 25.8 L/h
Cmax [2, 11]: 7.6 ng/mL
Cmax/dose [2, 11]: 15.3 ng/mL/mg
t½ [2, 11]: 2.6 h
AUC∞/dose ([2]; single 0.5 mg sc, mean (SD), n=2): 59.9 (45.8) ng·h/mL/mg
Cmax/dose ([2]; single 0.5 mg sc, mean (SD), n=4): 16.4 (7.5) ng/mL/mg
AUC∞/dose ([2]; single 0.5 mg sc, median, n=2): 59.9 ng·h/mL/mg
Vd/F ([2]; single 0.5 mg sc, median, n=2): 74.4 L
AUC0–t ([2]; single 0.5 mg sc, median, n=4): 13.3 ng·h/mL
AUC∞ ([2]; single 0.5 mg sc, median, n=4): 15 ng·h/mL
CL/F ([2]; single 0.5 mg sc, median, n=4): 33.6 L/h
Cmax ([2]; single 0.5 mg sc, median, n=4): 7.2 ng/mL
Cmax/dose ([2]; single 0.5 mg sc, median, n=4): 14.3 ng/mL/mg
t½ ([2]; single 0.5 mg sc, median, n=4): 2.6 h
AUC∞/dose ([2]; single 1.0 mg sc, geometric mean, n=3): 35.4 ng·h/mL/mg
AUC0–t [2, 12]: 39.4 ng·h/mL
AUC∞ [2, 12]: 44.9 ng·h/mL
CL/F [2, 12]: 22.3 L/h
Cmax [2, 12]: 16.7 ng/mL
Cmax/dose [2, 12]: 16.7 ng/mL/mg
t½ [2, 12]: 6.1 h
AUC∞/dose ([2]; single 1.0 mg sc, mean (SD), n=3): 35.4 (1.8) ng·h/mL/mg
Cmax/dose ([2]; single 1.0 mg sc, mean (SD), n=6): 17.4 (5.0) ng/mL/mg
AUC∞/dose ([2]; single 1.0 mg sc, median, n=3): 34.5 ng·h/mL/mg
AUC0–t ([2]; single 1.0 mg sc, median, n=6): 39.2 ng·h/mL
AUC∞ ([2]; single 1.0 mg sc, median, n=6): 45.5 ng·h/mL
CL/F ([2]; single 1.0 mg sc, median, n=6): 22.7 L/h
Cmax ([2]; single 1.0 mg sc, median, n=6): 18.3 ng/mL
Cmax/dose ([2]; single 1.0 mg sc, median, n=6): 18.3 ng/mL/mg
t½ ([2]; single 1.0 mg sc, median, n=6): 6 h
AUC∞/dose ([2]; single 3.0 mg sc, geometric mean, n=4): 50.9 ng·h/mL/mg
Cmax/dose ([2]; single 3.0 mg sc, geometric mean, n=6): 17.8 ng/mL/mg
AUC∞/dose ([2]; single 3.0 mg sc, mean (SD), n=4): 51.3 (7.7) ng·h/mL/mg
AUC0–t [2, 13]: 138 (18.9) ng·h/mL
AUC∞ [2, 13]: 158 (19.4) ng·h/mL
Cmax [2, 13]: 54.4 (11.3) ng/mL
Cmax/dose [2, 13]: 18.1 (3.8) ng/mL/mg
AUC∞/dose ([2]; single 3.0 mg sc, median, n=4): 51.1 ng·h/mL/mg
AUC0–t ([2]; single 3.0 mg sc, median, n=6): 138 ng·h/mL
Cmax/dose ([2]; single 3.0 mg sc, median, n=6): 16.4 ng/mL/mg
tmax ([2]; single 3.0 mg sc, median, n=6): 0.6 h
AUC0–t [2, 14]: 224 ng·h/mL
AUC∞ [2, 14]: 237 ng·h/mL
AUC∞/dose [2, 14]: 47.5 ng·h/mL/mg
CL/F [2, 14]: 21.1 L/h
Cmax [2, 14]: 83.4 ng/mL
Cmax/dose [2, 14]: 16.7 ng/mL/mg
t½ [2, 14]: 16.1 h
AUC∞/dose [2, 15]: 48.0 (7.4) ng·h/mL/mg
Cmax/dose [2, 15]: 17.6 (6.2) ng/mL/mg
AUC0–t ([2]; single 5.0 mg sc, median, n=6): 235 ng·h/mL
AUC∞ ([2]; single 5.0 mg sc, median, n=6): 246 ng·h/mL
AUC∞/dose ([2]; single 5.0 mg sc, median, n=6): 49.2 ng·h/mL/mg
CL/F ([2]; single 5.0 mg sc, median, n=6): 20.3 L/h
Cmax ([2]; single 5.0 mg sc, median, n=6): 80.9 ng/mL
Cmax/dose ([2]; single 5.0 mg sc, median, n=6): 16.2 ng/mL/mg
Vd/F ([2]; single 5.0 mg sc, median, n=6): 496 L
t½ ([2]; single 5.0 mg sc, median, n=6): 17.3 h
Time after dosing at which PL8177 was first measurable in plasma ([2]; single sc dose): 15 min
Persistence of measurable PL8177 in plasma ([2]; single sc dose, at higher doses): up to 48 h
Dose linearity for AUC∞ and Cmax ([2]; single-dose arm): inconclusive
Intact drug excreted in the urine ([2]; single-dose arm): ≤ 1%
Time after dosing at which Cmax was generally reached (tmax) ([2]; single-dose arm): 0.5 to 0.75 h
Structure (SMILES): CCCC[C@H](NC(C)=O)C(=O)N[C@H]1CCC(=O)NC[C@@H](C(=O)N[C@@H](Cc2c[nH]c3ccccc23)C(N)=O)NC(=O)[C@H](CCCNC(=N)N)NC(=O)[C@@H](Cc2ccccc2)NC(=O)[C@H](Cc2c[nH]cn2)NC1=O [PL8177]
Accumulation ratio (Rac), AUClast day 28/AUClast day 1 ([1]; 1.5- and 9.0-mg doses as printed): 0.8
Accumulation ratio (Rac), AUClast day 28/AUClast day 1 ([1]; 40-mg dose): 1.8
Difference between mean Cmax and AUClast values, multiple-dose versus single-dose ([1]; sc): < 2 fold
Overall tolerability ([2]; single and multiple ascending sc doses): well tolerated
AEs leading to study discontinuation, serious AEs, or severe AEs ([2]; single-dose arm): no reports
